Screens deposited in PubChem by several laboratories.
NR3A LBD binder: modulators (binders) of human NR3A ligand-binding domain. AID 1259313. NR3A LBD differential scanning fluorimetry, Tm shift; 0% = protein alone, 100% = glycine-bound protein. 340,000 compounds, 2.5% hits. Tm shift relative to glycine control, % at 25 µM;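 active = melting temperature shift of at least 10% of the positive control shift, at one fixed dose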
UCH37 inh: human UCH37 deubiquitinating enzyme inhibition; purified proteasome/UCH37, Ub-AMC cleavage fluorescence; Q9Y5K5; inhibition, % (test concentration not listed); 330,000 compounds, 0.33% hits;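 active = mean inhibition over replicate wells above about 20%, limit read from the data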
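Material: Human UCH37 enzyme supplied as purified proteasome complex | Schedule: 30 min preincubation with enzyme, 25 min cleavage at room temperature | Detection: AMC fluorescence 355/460 nm | Measure: % inhibition of Ub-AMC cleavage fluorescence | Controls: Wells without proteasome as full block, compound-free enzyme plus substrate as uninhibited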
NadD inh: NadD (S. aureus) enzyme inhibition | 360,000 compounds, 0.78% hits | purified NadD enzyme, colorimetric absorbance read-out | inhibition, % at 20 µM; in the data active = inhibition above about 26%
ATG4B inhibitor: inhibitors of human ATG4B cysteine protease. Q9Y4P1. ATG4B cleavage of LC3-PLA2, NBD-HPC fluorescence, 1 h. inhibition, % at 8.33 µM. 340,000 compounds, 0.51% hits; in the data active = inhibition above about 40%
Target sequence (Q9Y4P1 whole entry, looked up): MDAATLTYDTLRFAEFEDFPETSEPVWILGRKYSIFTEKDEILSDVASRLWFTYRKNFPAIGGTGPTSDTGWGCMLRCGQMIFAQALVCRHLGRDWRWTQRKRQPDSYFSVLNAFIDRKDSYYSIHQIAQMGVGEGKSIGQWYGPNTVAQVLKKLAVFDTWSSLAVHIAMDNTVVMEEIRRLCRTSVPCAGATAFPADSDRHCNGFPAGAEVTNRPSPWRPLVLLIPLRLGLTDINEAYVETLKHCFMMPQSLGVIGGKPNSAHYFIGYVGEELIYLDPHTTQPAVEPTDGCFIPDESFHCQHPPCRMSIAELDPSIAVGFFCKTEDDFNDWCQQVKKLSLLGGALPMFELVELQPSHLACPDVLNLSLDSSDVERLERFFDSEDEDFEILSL
SENP1 FRET inh: inhibitors of human SENP1 SUMO protease catalytic domain. 360,000 compounds, 0.21% hits. AID 624204. Q9P0U3. recombinant SENP1 catalytic domain, CyPet-SUMO1-YPet FRET cleavage. inhibition, % at 10 µM;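 active = inhibition at least 30% at 10 µM, raw YFP signal under a set limit, fluorescence ratio 0.5 to 1.5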
Target sequence (Q9P0U3 419-644 limits assumed): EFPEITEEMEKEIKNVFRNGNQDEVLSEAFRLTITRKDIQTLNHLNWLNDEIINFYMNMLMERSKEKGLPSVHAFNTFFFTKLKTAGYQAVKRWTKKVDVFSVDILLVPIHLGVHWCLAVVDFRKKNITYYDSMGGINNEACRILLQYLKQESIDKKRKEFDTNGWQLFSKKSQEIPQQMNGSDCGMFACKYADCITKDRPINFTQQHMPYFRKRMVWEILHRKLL
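Compound: 10 µM single point, 0.5% DMSO; Test system: hSENP1 catalytic domain, recombinant; Timing: 50 min reaction at room temperature; Technique: FRET, CFP and YFP emission; Control set: no-enzyme wells low, DMSO-plus-enzyme wells high control.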
Numbers stand for hits; i = inactive; nt = no result shown. In the library only some 3.6% were active in any assay of this set; here they are far more common.

SMILES	NR3A LBD binder	UCH37 inh	NadD inh	ATG4B inhibitor	SENP1 FRET inh
Cc1cccc(C)c1-n1nnnc1C(c1ccnc2ccccc12)N(CCC#N)Cc1ccccc1 (stereo not drawn)	nt	nt	i	nt	i
COc1ccc(N=Nc2nc(-c3ccccc3)c(-c3ccccc3)[nH]2)cc1	i	i	i	i	36.8
Cc1nnc(NC(=O)c2ccc(S(=O)(=O)N3CCCCC3)cc2)s1	i	i	i	i	i
COc1ccc(C(=O)Cn2c(C(C)=O)nc3ccccc32)cc1	i	nt	i	i	i
O=C(/C=C(\O)c1ccc(Cl)cc1)C(=O)NNC(=O)C(O)(c1ccccc1)c1ccccc1	i	i	i	42	i
Cc1cc2oc(=O)cc(-c3cc4ccccc4o3)c2cc1O	i	i	i	i	i
O=C(Nc1ccccc1)Nc1cc(OCC(F)(F)F)cc(OCC(F)(F)F)c1	41	i	i	i	i
C[C@@H](NC(=O)c1[nH]cnc1C(=O)Nc1cccc(Cl)c1)c1ccccc1	25.7	i	i	i	i
C[C@H]1O[C@@H](n2cc(F)c(=O)[nH]c2=O)[C@H](O)[C@@H]1O	i	i	i	i	i
CCOc1ccc(NC(=O)c2cccc3ccccc23)cc1	41.9	i	i	i	i
Cc1cc(C)cc(OCC(=O)Nc2ccc(N3CCCC3)cc2)c1	i	i	56.5	i	i
O=[N+]([O-])c1ccc2c(c1)N([O-])C1(CCCCC1)[N+]2=O	i	52	nt	i	nt
O=C(Nc1nccs1)c1sc2ccccc2c1Cl	i	i	i	i	i
Cc1c(NC(=O)C2CCN(S(=O)(=O)c3ccc(Cl)cc3)CC2)c(=O)n(-c2ccccc2)n1C	12.7	i	i	i	i
COc1ccc(Br)cc1C1Nc2cccc3cccc(c23)N1	i	nt	i	i	i
C/C=C/C=NNc1nc(-c2ccc([N+](=O)[O-])cc2)cs1	nt	i	nt	nt	nt
COc1ccc(C=NNc2nonc2N)c(OC)c1	nt	i	nt	nt	nt
Cc1cccc(C=CC(=O)c2ccccc2)c1	i	i	i	i	i
COCc1cc(C)nc(OCC(=O)NN=Cc2ccc(-c3cc([N+](=O)[O-])ccc3Cl)o2)c1C#N	nt	i	nt	nt	nt
Cc1ccc2nc(-c3ccc(NC(=O)C(C)N4C(=O)c5ccccc5C4=O)cc3)sc2c1 (stereo not drawn)	16	i	i	i	i
Cc1c([N+](=O)[O-])cc(C(=O)Nc2ccc3ncccc3c2)cc1[N+](=O)[O-]	i	i	i	i	i
Cc1[nH]n(-c2ccccc2)c(=O)c1C=NN1C(=O)c2cccc3cccc(c23)C1=O	nt	i	nt	nt	nt
O=C(NN=Cc1ccc([N+](=O)[O-])o1)c1cc(-c2cccc(Br)c2)nc2ccccc12	nt	i	nt	nt	nt
COc1ccccc1OCCCCOc1ccccc1C(C)=O	i	i	i	i	i
Cc1ccc(NC(=O)COc2ccc(/C(N)=N/O)cc2)cc1C	14.4	i	i	i	i
SMILES	NR3A LBD binder	UCH37 inh	NadD inh	ATG4B inhibitor	SENP1 FRET inh
COc1ccccc1OCC(=O)Nc1ccc(N2CCCCC2)cc1	i	i	i	i	i
COc1ccc(NC(=O)c2sc3ncnc(N4CCN(c5ccccn5)CC4)c3c2C)cc1Cl	i	i	i	i	i
COC(=O)c1ccc(-n2c(C)cc(-c3csc(NC(=O)c4ccc(S(=O)(=O)N(C)C)cc4)n3)c2C)cc1	i	i	i	i	i
CCOc1ccc(NC(=O)Nc2cc(-c3ccccc3)sc2C(=O)OC)cc1	21	i	i	i	i
NS(=O)(=O)c1ccc(NC(=O)CSc2nnc(-c3ccc(O)cc3)o2)cc1	26.2	i	i	i	i
COc1ccc(S(=O)(=O)N(C)CC(=O)NC2CCCCC2)cc1Cl	11.2	i	i	i	i
Cc1cc(C(=O)N/N=C/c2ccc(-c3cccc(Br)c3)o2)n[nH]1	15	nt	i	i	i
CC(C)CC(=O)ON=C1C(=O)N(c2ccccc2)c2ccccc21	nt	i	nt	nt	nt
COc1c(CC=C(C)C)cc(C2CC(=O)c3c(O)cc(O)cc3O2)cc1CC=C(C)C (stereo not drawn)	30	i	i	i	i
CN(N=Cc1ccc2c(c1)OCO2)c1ccccc1	nt	i	nt	nt	nt
CC1=CC(=C2C(=O)c3ccccc3C2=O)C=C(C)N1Cc1ccco1	i	i	i	i	37
CCOC(=O)COc1cc(-n2c(=S)[nH]c3cc(OC)c(OC)cc3c2=O)c(Cl)cc1Cl	12.6	i	i	i	i
Sc1oc(-c2ccccc2)cc1C=Nc1ccccc1	14	i	i	i	i
CCn1c(=S)sc2c(=O)n(CC(=O)Nc3ccc(OC)c(Cl)c3)c(C)nc21	12	i	i	i	i
CNC(=S)NN=Cc1c(C)c(C(=O)c2ccc(F)cc2)n2ccccc12	nt	i	nt	nt	nt
Cn1cccc1C=NNC(=O)Cc1cccc2ccccc12	nt	i	nt	nt	nt
O=C(N/N=C/c1ccsc1)c1cc(-c2cccs2)nc2ccccc12	11.5	nt	i	i	i
CCSc1n[nH]c2nc3c(c(=O)n12)C1(CCCCC1)Cc1ccccc1-3	i	i	i	i	i
CC(=O)Oc1ccc2c(=O)c(C=Nc3cc(=O)[nH]c(=S)[nH]3)coc2c1	nt	i	nt	nt	nt
O=C(COc1ccc(/C=N/NC(=O)c2cccnc2)cc1)Nc1ccccc1	13	nt	i	i	i
Nc1nonc1-n1nnc(C(=O)NN=Cc2ccoc2)c1CSc1ccc(Cl)cc1	nt	i	nt	nt	nt
CCOc1ccc(NC(=S)N(CCOC)C2CCN(C(C)C)CC2)cc1	10.0	i	i	i	i
Cc1ccc2nc(-c3ccc(NC(=S)NC(=O)C(C)C)cc3)sc2c1	i	i	i	i	i
COc1cc(/C=C2/SC(=S)N(CC(=O)Nc3nc4ccccc4s3)C2=O)cc(OC)c1OC	i	i	35.0	i	i
O=C(Cn1cc(C=NO)c2ccccc21)N1CCOCC1	nt	i	nt	nt	nt
SMILES	NR3A LBD binder	UCH37 inh	NadD inh	ATG4B inhibitor	SENP1 FRET inh
Clc1ccc2c(NN=Cc3ccc(Br)cc3)ccnc2c1	nt	i	nt	nt	nt
NCCCC[C@H]1NC(=O)[C@H](CCC(=O)O)NC(=O)c2cc([N+](=O)[O-])cc(I)c2OCC[C@@H](C(N)=O)NC1=O	i	i	nt	44	nt
O=C(/C=C/c1cccnc1)c1ccccc1O	15.0	i	i	i	i
CCOc1ccc(NC(=S)NS(=O)(=O)c2cc(Br)ccc2OCC)cc1	i	i	i	i	i
Cc1cc(C(=O)CSc2nnc(NCc3ccccc3)s2)c(C)n1C	i	i	i	i	i
COc1ccc(C(=O)NC2CC2)cc1OC1CCN(Cc2cc(C)c(C)cc2C)CC1	103	i	i	i	i
CC(C)(C)c1ccc(C(=O)N2CCNCC2)cc1	i	i	i	i	i
CCN(CC)S(=O)(=O)c1ccc(NC(=O)Nc2cccc(C(F)(F)F)c2)cc1	31	i	i	i	i
COc1cc(NC(=S)N2CCC(C(N)=O)CC2)cc(OC)c1	i	i	i	i	i
Oc1ccccc1Nc1nc(NCc2ccco2)c2ccccc2n1	24.0	nt	i	i	i
COc1ccc(/C=C/c2nc(-c3ccccc3O)n[nH]2)cc1OC	26.7	i	i	i	i
O=C(Nc1ccc(F)cc1F)Nc1sccc1-c1nc2ccccc2s1	21	i	i	i	i
